“And” between values parts separate entries of the source, which are not always exact repeats. Equal entries are not always repeated.
Tests used:
[1] = system: patients with relapsed or refractory MM; conditions: twice-weekly oral ixazomib; cited from earlier work
[2] = system: relapsed/refractory lymphoma; assay: Disease response by International Working Group criteria for lymphoma; format: in vivo, human; conditions: for Duration of response: follicular lymphoma patient
Outline: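 CT and PET were done at screening, with repeat PET at end of cycles 2 and 4 if positive. Response was assessed at end of cycle 2, every 2 cycles to cycle 12, then every 4 cycles. Evaluable patients had measurable baseline disease and ⩾1 post-baseline assessment.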

[3] = biological target: 20S proteasome (Homo sapiens, UniProt P28074); assay: Whole blood 20S proteasome activity; format: in vivo; conditions: for Emax / Time to Emax: whole blood 20S; for Maximal 20S proteasome inhibition / Time of maximal 20S proteasome inhibition after administration: whole blood, MTD 2.34 mg/m^2
Outline: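 Whole blood was sampled after IV bolus dosing (0.125–3.11 mg/m2) on cycle 1 days 1 and 15. 20S proteasome activity was measured by fluorogenic assay.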

[4] = system: patients with relapsed or refractory light-chain amyloidosis; conditions: weekly oral ixazomib; cited from earlier work
[5] = day 1, IV 0.125 mg/m^2, n=1, individual value
[6] = day 1, IV 0.25 mg/m^2, n=1, individual value
[7] = day 1, IV 0.5 mg/m^2, n=1, individual value
[8] = day 1, IV 1 mg/m^2, n=1, individual value
[9] = day 15, IV 0.25 mg/m^2, n=1, individual value
[10] = day 15, IV 0.5 mg/m^2, n=1, individual value
[11] = day 15, IV 1 mg/m^2, n=1, individual value
[12] = day 15, IV 3.11 mg/m^2, n=2, individual values

For `CC(C)C[C@H](NC(=O)CNC(=O)c1cc(Cl)ccc1Cl)B(O)O` [ixazomib], the “Rate of drug-related rash” value [1] is listed as 28%, the “Rate of drug-related skin and subcutaneous tissue disorders” value [1] is listed as 40% and the “Patients achieving responses (CR or PR)” value ([2]; 26 evaluable patients) is listed as “five”. The Duration of response ([2]; 1.4 mg/m^2) was 24.1 months, the Duration of response ([2]; 2.34 mg/m^2) was 2 months and the “Responders among follicular lymphoma patients” value ([2]; one complete and three partial responses) was 4/11 and 4 of 11. The “Responders among peripheral T-cell lymphoma patients” value ([2]; partial response) was 1/4, the “Median duration of stable disease” value ([2]; six patients, range 1.7–5.4) was 3.6 months and the “Dose dependence of maximal whole blood 20S proteasome inhibition” value ([3]; 0.125–3.11 mg/m^2) was “dose-dependent increase”. For the same compound, the “AUE0–168 h” value ([3]; area under 20S inhibition vs time curve, day 1, IV 1.4 mg/m^2, n=3, mean (±s.d.)) was 2000 (±1160) % inhibition/h, the Emax [3, 5] was 5.15 % inhibition and the “Time to Emax” value [3, 5] was 0.25 h. For the same compound, the Emax [3, 6] was 18.5 % inhibition, the “Time to Emax” value [3, 6] was 0.083 h and the Emax [3, 7] was 33.2 % inhibition. The “Time to Emax” value [3, 7] was 0.1 h, the Emax [3, 8] was 50.5 % inhibition and the “Time to Emax” value [3, 8] was 0.083 h. For the same compound, the Emax ([3]; day 1, IV 1.4 mg/m^2, n=3, mean (±s.d.)) was 66.3 (±14.8) % inhibition, the “Time to Emax” value ([3]; day 1, IV 1.4 mg/m^2, n=3, median (range)) was 0.117 (0.1–0.133) h and the Emax ([3]; day 1, IV 1.76 mg/m^2, n=7, mean (±s.d.)) was 72.2 (±8.1) % inhibition. For the same compound, the “Time to Emax” value ([3]; day 1, IV 1.76 mg/m^2, n=7, median (range)) was 0.083 (0.083–0.1) h, the Emax ([3]; day 1, IV 2.34 mg/m^2, n=5, mean (±s.d.)) was 81.9 (±3.2) % inhibition and the “Time to Emax” value ([3]; day 1, IV 2.34 mg/m^2, n=5, median (range)) was 0.083 (0.083–0.25) h. For the same compound, the Emax ([3]; day 1, IV 3.11 mg/m^2, n=4, mean (±s.d.)) was 80.2 (±3.6) % inhibition, the “Time to Emax” value ([3]; day 1, IV 3.11 mg/m^2, n=4, median (range)) was 0.109 (0.083–0.533) h and the Emax [3, 9] was 64.3 % inhibition. For the same compound, the “Time to Emax” value [3, 9] was 0.1 h, the Emax [3, 10] was 19.2 % inhibition and the “Time to Emax” value [3, 10] was 0.1 h. The Emax [3, 11] was 44.4 % inhibition, the “Time to Emax” value [3, 11] was 0.083 h and the Emax ([3]; day 15, IV 1.4 mg/m^2, n=3, mean (±s.d.)) was 69.8 (±10.6) % inhibition. For the same compound, the “Time to Emax” value ([3]; day 15, IV 1.4 mg/m^2, n=3, median (range)) was 0.083 (0.083–0.083) h, the Emax ([3]; day 15, IV 1.76 mg/m^2, n=3, mean (±s.d.)) was 74.8 (±4.5) % inhibition and the “Time to Emax” value ([3]; day 15, IV 1.76 mg/m^2, n=3, median (range)) was 0.083 (0.033–0.083) h. For the same compound, the Emax ([3]; day 15, IV 2.34 mg/m^2, n=4, mean (±s.d.)) was 79.6 (±4.9) % inhibition, the “Time to Emax” value ([3]; day 15, IV 2.34 mg/m^2, n=4, median (range)) was 0.167 (0.083–0.25) h and the Emax [3, 12] was 82.3 % inhibition and 85 % inhibition. The “Time to Emax” value [3, 12] was 0.083 h and 0.117 h, the “Maximal 20S proteasome inhibition” value ([3]; day 1) was 82% and the “Time of maximal 20S proteasome inhibition after administration” value ([3]; day 1) was 5 min. The “Maximal 20S proteasome inhibition” value ([3]; day 15) was 80%, the “Time of maximal 20S proteasome inhibition after administration” value ([3]; day 15) was 10 min and the “Rate of all-cause rash/maculopapular rash” value [4] was 18%.
